In test [1] the test system is Epidermal growth factor receptor (Homo sapiens), P00533 [L861Q]. The test is described as follows: Binding affinity to human partial length EGFR L861Q mutant (R669 to V1011 residues) expressed in bacterial expression system assessed as residual binding level at 1 uM by Kinomescan method relative to control. The gist of the method:
(§1)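 Kinome-wide selectivity panel run by the KINOMEscan method, with the test compound at a single concentration of 1 μM. Wild-type and mutant kinases were profiled in the same screen.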

The subject of test [2] is Tyrosine-protein kinase ABL1 (Homo sapiens), P00519 [F317L]. The test is described as follows: Binding affinity to human phosphorylated ABL1 F317L mutant (S229 to K512 residues) expressed in mammalian expression system assessed as residual binding level at 1 uM by Kinomescan method relative to control. The gist of the method:
as §1

Test [3] concerns the target Interferon-induced, double-stranded RNA-activated protein kinase (Homo sapiens) (UniProt P19525). Briefly: Binding affinity to wild-type human partial length PRKR (F247 to C551 residues) expressed in bacterial expression system assessed as residual binding level at 1 uM by Kinomescan method relative to control.
Test [4] has as its target Serine/threonine-protein kinase Nek6 (Homo sapiens) (UniProt Q9HC98). The test is described as follows: Binding affinity to wild-type human full length NEK6 (M8 to T313 residues) expressed in bacterial expression system assessed as residual binding level at 1 uM by Kinomescan method relative to control. An outline of the steps:
(§2)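 Single-point kinome-wide KINOMEscan binding panel, test compound at 1 μM, run by the provider's standard protocol.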

The target of test [5] is Mast/stem cell growth factor receptor Kit (Homo sapiens) (UniProt P10721). The test is described as follows: Binding affinity to wild-type human partial length KIT (I571 to D952 residues) expressed in bacterial expression system assessed as residual binding level at 1 uM by Kinomescan method relative to control.
Mast/stem cell growth factor receptor Kit (Homo sapiens), sequence (P10721 whole entry, the tested form may be a part): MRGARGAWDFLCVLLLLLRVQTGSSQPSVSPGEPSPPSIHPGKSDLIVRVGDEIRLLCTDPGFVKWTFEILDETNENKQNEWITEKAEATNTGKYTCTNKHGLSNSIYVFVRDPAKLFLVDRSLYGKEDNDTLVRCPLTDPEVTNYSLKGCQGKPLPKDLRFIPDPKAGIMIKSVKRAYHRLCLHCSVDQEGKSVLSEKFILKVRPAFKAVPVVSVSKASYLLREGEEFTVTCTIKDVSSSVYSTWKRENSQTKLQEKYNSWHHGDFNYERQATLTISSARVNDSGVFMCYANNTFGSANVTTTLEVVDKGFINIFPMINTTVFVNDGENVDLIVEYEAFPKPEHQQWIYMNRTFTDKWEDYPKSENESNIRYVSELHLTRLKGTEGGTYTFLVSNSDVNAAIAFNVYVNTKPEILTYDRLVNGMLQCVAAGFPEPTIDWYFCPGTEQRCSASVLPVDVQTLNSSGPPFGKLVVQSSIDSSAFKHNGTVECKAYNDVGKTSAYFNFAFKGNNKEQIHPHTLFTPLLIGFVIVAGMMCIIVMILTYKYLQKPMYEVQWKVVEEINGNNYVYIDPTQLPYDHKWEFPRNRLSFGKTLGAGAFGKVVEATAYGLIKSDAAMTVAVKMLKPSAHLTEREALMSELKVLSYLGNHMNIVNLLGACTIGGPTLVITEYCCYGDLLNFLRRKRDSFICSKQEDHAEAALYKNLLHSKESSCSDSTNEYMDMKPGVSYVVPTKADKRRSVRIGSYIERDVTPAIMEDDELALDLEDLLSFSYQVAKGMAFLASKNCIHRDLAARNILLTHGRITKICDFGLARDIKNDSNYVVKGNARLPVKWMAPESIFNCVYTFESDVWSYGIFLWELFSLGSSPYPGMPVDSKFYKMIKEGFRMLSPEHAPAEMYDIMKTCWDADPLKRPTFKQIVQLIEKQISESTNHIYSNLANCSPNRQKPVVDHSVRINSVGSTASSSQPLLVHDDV
Test [6] addresses Wee1-like protein kinase 2 (Homo sapiens) (UniProt P0C1S8). The test is described as follows: Binding affinity to wild-type human partial length WEE2 (M204 to K492 residues) expressed in bacterial expression system assessed as residual binding level at 1 uM by Kinomescan method relative to control.
Test [7] addresses Tyrosine-protein kinase HCK (Homo sapiens) (UniProt P08631). The test is described as follows: Binding affinity to wild-type human full length HCK (M22 to P526 residues) expressed in bacterial expression system assessed as residual binding level at 1 uM by Kinomescan method relative to control. An outline of the steps: as §2
Test [8] has as its system Tyrosine-protein kinase ABL1 (Homo sapiens), P00519 [Q252H]. The test is described as follows: Binding affinity to human phosphorylated ABL1 Q252H mutant expressed in mammalian expression system assessed as residual binding level at 1 uM by Kinomescan method relative to control. The gist of the method:
as §1

The target of test [9] is Homeodomain-interacting protein kinase 3 (Homo sapiens) (UniProt Q9H422). Briefly: Binding affinity to wild-type human partial length HIPK3 (M153 to N562 residues) expressed in mammalian expression system assessed as residual binding level at 1 uM by Kinomescan method relative to control.
Test [10] deals with Focal adhesion kinase 1 (Homo sapiens) (UniProt Q05397). Briefly: Binding affinity to wild-type human partial length FAK (D402 to R696 residues) expressed in bacterial expression system assessed as residual binding level at 1 uM by Kinomescan method relative to control.
Test [11] deals with Phosphatidylinositol 4-phosphate 5-kinase type-1 gamma (Homo sapiens) (UniProt O60331). The test is described as follows: Binding affinity to wild-type human partial length PIP5K1C (M1 to T668 residues) expressed in mammalian expression system assessed as residual binding level at 1 uM by Kinomescan method relative to control.
Test [12] addresses Inhibitor of nuclear factor kappa-B kinase subunit beta (Homo sapiens) (UniProt O14920). Briefly: Binding affinity to wild-type human full length IKK-beta (M1 to S756 residues) expressed in mammalian expression system assessed as residual binding level at 1 uM by Kinomescan method relative to control. The gist of the method: as §2
For test [13], the target named is Activin receptor type-2B (Homo sapiens) (UniProt Q13705). Briefly: Binding affinity to wild-type human ACVR2B (H169 to D504 residues) expressed in bacterial expression system assessed as residual binding level at 1 uM by Kinomescan method relative to control.
Test [14] deals with Serine/threonine-protein kinase RIO1 (Homo sapiens) (UniProt Q9BRS2). Briefly: Binding affinity to wild-type human full length RIOK1 (M1 to K568 residues) expressed in bacterial expression system assessed as residual binding level at 1 uM by Kinomescan method relative to control. The gist of the method:
as §2

Test [15] deals with Calcium/calmodulin-dependent protein kinase type II subunit alpha (Homo sapiens) (UniProt Q9UQM7). The test is described as follows: Binding affinity to wild-type human partial length CAMK2A (M1 to K328 residues) expressed in bacterial expression system assessed as residual binding level at 1 uM by Kinomescan method relative to control.
Calcium/calmodulin-dependent protein kinase type II subunit alpha (Homo sapiens), sequence (Q9UQM7 whole entry, the tested form may be a part): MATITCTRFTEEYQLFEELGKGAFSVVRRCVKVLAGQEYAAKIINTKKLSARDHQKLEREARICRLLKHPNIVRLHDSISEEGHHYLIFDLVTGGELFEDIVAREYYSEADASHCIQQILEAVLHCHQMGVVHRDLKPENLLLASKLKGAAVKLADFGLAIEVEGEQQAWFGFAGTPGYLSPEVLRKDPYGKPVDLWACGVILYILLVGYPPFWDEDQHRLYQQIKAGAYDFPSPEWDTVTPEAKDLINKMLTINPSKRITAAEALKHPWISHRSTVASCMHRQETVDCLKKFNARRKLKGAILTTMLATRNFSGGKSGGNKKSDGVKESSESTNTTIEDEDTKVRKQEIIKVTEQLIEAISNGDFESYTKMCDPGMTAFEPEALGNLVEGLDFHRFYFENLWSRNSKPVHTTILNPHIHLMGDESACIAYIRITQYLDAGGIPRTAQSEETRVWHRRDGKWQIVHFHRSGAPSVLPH
For test [16], the target named is Serine/threonine-protein kinase 38 (Homo sapiens) (UniProt Q15208). Briefly: Binding affinity to wild-type human partial length NDR1 (N33 to E449 residues) expressed in mammalian expression system assessed as residual binding level at 1 uM by Kinomescan method relative to control.
Test [17] concerns the target Interleukin-1 receptor-associated kinase 4 (Homo sapiens) (UniProt Q9NWZ3). The test is described as follows: Binding affinity to wild-type human partial length IRAK4 (M1 to S460 residues) expressed in mammalian expression system assessed as residual binding level at 1 uM by Kinomescan method relative to control.
The target in test [18] is Ribosomal protein S6 kinase beta-1 (Homo sapiens) (UniProt P23443). The test is described as follows: Binding affinity to wild-type human partial length S6K1 (M1 to S421 residues) expressed in mammalian expression system assessed as residual binding level at 1 uM by Kinomescan method relative to control.
The test system of test [19] is Mast/stem cell growth factor receptor Kit (Homo sapiens), P10721 [D816V]. Briefly: Binding affinity to human partial length KIT D816V mutant (I571 to D952 residues) expressed in bacterial expression system assessed as residual binding level at 1 uM by Kinomescan method relative to control. The gist of the method: as §1
Mast/stem cell growth factor receptor Kit (Homo sapiens), P10721 [D816V], sequence (P10721 whole entry D816V, the tested form may be a part): as the sequence (P10721 whole entry, the tested form may be a part) above, with D816V counted along it
Test [20] has as its target Serine/threonine-protein kinase tousled-like 1 (Homo sapiens) (UniProt Q9UKI8). The test is described as follows: Binding affinity to wild-type human partial length TLK1 (K447 to A754 residues) expressed in bacterial expression system assessed as residual binding level at 1 uM by Kinomescan method relative to control.
The target of test [21] is Mitogen-activated protein kinase 6 (Homo sapiens) (UniProt Q16659). Briefly: Binding affinity to wild-type human partial length ERK3 (M1 to P413 residues) expressed in bacterial expression system assessed as residual binding level at 1 uM by Kinomescan method relative to control.
Mitogen-activated protein kinase 6 (Homo sapiens), sequence (Q16659 whole entry, the tested form may be a part): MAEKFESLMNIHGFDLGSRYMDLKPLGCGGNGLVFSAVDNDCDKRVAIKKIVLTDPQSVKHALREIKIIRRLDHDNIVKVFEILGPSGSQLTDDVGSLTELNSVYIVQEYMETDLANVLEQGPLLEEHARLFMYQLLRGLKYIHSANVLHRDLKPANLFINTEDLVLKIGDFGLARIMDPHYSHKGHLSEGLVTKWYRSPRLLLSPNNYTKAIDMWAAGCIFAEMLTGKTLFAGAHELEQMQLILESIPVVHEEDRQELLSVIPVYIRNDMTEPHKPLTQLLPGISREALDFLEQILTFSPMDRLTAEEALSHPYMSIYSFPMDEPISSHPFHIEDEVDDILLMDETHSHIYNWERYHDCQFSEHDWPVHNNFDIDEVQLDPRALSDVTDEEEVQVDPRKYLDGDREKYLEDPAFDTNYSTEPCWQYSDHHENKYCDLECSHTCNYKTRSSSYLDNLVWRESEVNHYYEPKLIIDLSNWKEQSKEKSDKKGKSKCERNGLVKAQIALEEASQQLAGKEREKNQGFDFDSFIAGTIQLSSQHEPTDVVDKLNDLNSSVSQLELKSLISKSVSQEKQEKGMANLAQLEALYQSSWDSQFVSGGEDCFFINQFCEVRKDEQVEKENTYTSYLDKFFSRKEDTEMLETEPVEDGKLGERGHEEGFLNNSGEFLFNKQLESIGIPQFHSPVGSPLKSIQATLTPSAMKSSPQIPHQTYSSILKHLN
In test [22] the target is Mitogen-activated protein kinase 1 (Homo sapiens) (UniProt P28482). The test is described as follows: Binding affinity to wild-type human full length ERK2 (M1 to S360 residues) expressed in bacterial expression system assessed as residual binding level at 1 uM by Kinomescan method relative to control. An outline of the steps:
as §2

Test [23] has as its target Casein kinase I isoform gamma-2 (Homo sapiens) (UniProt P78368). Briefly: Binding affinity to wild-type human full length CSNK1G2 (M1 to K415 residues) expressed in bacterial expression system assessed as residual binding level at 1 uM by Kinomescan method relative to control.
For test [24], the target named is Serine/threonine-protein kinase 35 (Homo sapiens) (UniProt Q8TDR2). Briefly: Binding affinity to wild-type human partial length STK35 (G182 to A534 residues) expressed in bacterial expression system assessed as residual binding level at 1 uM by Kinomescan method relative to control.

Each structure is given as a SMILES string.

Interleukin-1 receptor-associated kinase 4 (Homo sapiens), sequence (Q9NWZ3 whole entry, the tested form may be a part): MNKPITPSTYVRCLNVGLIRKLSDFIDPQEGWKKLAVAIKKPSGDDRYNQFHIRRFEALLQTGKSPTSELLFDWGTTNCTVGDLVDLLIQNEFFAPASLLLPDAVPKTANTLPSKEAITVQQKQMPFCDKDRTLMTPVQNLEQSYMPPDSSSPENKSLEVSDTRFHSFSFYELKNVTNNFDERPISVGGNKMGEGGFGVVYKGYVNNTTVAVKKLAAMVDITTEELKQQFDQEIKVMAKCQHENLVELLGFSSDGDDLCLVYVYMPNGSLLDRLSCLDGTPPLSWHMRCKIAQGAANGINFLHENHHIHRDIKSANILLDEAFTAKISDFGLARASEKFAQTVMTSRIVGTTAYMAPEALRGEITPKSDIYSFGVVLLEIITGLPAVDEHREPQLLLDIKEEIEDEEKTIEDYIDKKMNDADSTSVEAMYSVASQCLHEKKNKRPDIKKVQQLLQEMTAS
Serine/threonine-protein kinase tousled-like 1 (Homo sapiens), sequence (Q9UKI8 whole entry, the tested form may be a part): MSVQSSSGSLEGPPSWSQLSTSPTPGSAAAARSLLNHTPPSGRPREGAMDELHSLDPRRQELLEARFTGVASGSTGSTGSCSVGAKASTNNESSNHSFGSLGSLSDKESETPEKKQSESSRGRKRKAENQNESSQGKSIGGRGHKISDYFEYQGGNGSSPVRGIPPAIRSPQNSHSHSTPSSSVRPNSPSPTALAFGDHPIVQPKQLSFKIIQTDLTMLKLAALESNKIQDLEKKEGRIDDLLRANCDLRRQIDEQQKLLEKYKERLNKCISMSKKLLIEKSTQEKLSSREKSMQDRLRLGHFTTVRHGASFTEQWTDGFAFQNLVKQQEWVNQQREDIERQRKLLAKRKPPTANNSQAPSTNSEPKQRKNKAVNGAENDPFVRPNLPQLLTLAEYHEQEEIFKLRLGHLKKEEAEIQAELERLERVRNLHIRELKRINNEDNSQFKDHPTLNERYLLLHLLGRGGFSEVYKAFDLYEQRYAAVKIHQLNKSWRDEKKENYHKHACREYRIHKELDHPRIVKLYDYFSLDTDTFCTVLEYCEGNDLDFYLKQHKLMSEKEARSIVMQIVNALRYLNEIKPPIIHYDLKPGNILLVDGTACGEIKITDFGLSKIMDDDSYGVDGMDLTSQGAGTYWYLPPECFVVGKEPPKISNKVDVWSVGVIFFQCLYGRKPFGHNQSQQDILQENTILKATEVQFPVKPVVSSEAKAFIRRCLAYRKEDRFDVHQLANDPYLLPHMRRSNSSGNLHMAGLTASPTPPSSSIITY
Casein kinase I isoform gamma-2 (Homo sapiens), sequence (P78368 whole entry, looked up, the tested form may be a part, canonical isoform): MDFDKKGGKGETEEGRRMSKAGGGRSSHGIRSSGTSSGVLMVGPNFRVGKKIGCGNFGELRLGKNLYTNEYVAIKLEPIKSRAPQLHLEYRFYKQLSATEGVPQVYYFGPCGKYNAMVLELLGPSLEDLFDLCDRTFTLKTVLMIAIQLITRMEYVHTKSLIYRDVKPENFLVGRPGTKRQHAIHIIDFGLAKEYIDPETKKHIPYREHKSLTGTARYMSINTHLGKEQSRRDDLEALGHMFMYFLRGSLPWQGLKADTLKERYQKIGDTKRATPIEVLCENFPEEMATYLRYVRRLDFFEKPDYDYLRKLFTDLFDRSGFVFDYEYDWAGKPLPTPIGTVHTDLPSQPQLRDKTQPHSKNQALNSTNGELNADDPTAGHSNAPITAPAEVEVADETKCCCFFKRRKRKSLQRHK

`C=CC(=O)Nc1cc(Nc2ncc(Cl)c(Nc3ccccc3S(=O)(=O)C(C)C)n2)c(OC)cc1N(C)CCN(C)C`: the Activity came out at 2% in [1]; 2.9% in test [2]; 66% in [3]; 80% in [4]; 39% in test [5]; 93% in test [6]. The Activity in [7] turned out to be 49%; in [8] it was 2.8%; in [9] it was 87%; in [10] it was 0%; in [11] it was 98%; in test [12], 96%. Besides, the Activity in test [13] was 96%; in test [14] it was 92%; in test [15], 18%; in test [16], 56%; in [17] it was 96%; in test [18], 94%. For the same compound, the Activity in [19] stood at 26%; in [20], 68%; in test [21], 94%; in [22], 68%; in test [23] it was 74%; in test [24] it was 71%.

These data come from ChEMBL document CHEMBL4382192, “Discovery of a potent dual ALK and EGFR T790M inhibitor” (Eur J Med Chem, 2017).
